Assay outcomes (PubChem)
TbMetRS inhib: Trypanosoma brucei MetRS inhibition | purified T. brucei MetRS, ATP depletion, Kinase-Glo luminescence | inhibition, % at 11.9 µM | hit rate 0.4% among 360,000 | AID 624268;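 active = inhibition above a per-plate cutoff of the control wells' mean inhibition plus 3 SD, cut at about 5.5% in these data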
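Material – parasite MetRS enzyme · Medium – HEPES-MgCl2-KCl buffer plus DTT, spermine, BSA, pyrophosphatase · Reagent – ATP, methionine and E. coli bulk tRNA substrates · Times – 15 min enzyme-compound preincubation, 2 h reaction, 10 min detection, 25 °C · Measured by – luminescence of leftover ATP · Evaluation – percent inhibition relative to median high and low control wells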
DAGLB inhibitor: blocks human DAGLB lipase activity. AID 504411. HEK293T DAGLB membrane lysate, EnzChek fluorogenic substrate. inhibition, % at 5.17 µM. Q8NCG7. hit rate 0.059% among 340,000; in the data active = inhibition above about 34%
PLC-gamma1 inh: PLC-gamma1 (human) inhibition, primary screen; hit rate 0.84% among 370,000; inhibition, % at 12.2 µM; purified PLC-gamma1, fluorogenic substrate, fluorescence; AID 720700; P19174
sPLA2-III inh: Blocks human group III sPLA2 activity; QFRET BODIPY PC-A2 liposome hydrolysis, fluorescence; inhibition, % at 12.2 µM; hit rate 0.56% among 370,000; AID 743126;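 active = inhibition above mean plus 3 SD of compounds lying within the high and low control bounds, cut at about 19% in these data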
PLC-beta3 inh: inhibitors of human phospholipase C beta3; Q01970; Purified PLC-beta3, fluorogenic substrate, fluorescence; inhibition, % at 12.2 µM; hit rate 0.18% among 370,000; in the data active = inhibition above about 11%
Target sequence (Q01970 whole entry, looked up): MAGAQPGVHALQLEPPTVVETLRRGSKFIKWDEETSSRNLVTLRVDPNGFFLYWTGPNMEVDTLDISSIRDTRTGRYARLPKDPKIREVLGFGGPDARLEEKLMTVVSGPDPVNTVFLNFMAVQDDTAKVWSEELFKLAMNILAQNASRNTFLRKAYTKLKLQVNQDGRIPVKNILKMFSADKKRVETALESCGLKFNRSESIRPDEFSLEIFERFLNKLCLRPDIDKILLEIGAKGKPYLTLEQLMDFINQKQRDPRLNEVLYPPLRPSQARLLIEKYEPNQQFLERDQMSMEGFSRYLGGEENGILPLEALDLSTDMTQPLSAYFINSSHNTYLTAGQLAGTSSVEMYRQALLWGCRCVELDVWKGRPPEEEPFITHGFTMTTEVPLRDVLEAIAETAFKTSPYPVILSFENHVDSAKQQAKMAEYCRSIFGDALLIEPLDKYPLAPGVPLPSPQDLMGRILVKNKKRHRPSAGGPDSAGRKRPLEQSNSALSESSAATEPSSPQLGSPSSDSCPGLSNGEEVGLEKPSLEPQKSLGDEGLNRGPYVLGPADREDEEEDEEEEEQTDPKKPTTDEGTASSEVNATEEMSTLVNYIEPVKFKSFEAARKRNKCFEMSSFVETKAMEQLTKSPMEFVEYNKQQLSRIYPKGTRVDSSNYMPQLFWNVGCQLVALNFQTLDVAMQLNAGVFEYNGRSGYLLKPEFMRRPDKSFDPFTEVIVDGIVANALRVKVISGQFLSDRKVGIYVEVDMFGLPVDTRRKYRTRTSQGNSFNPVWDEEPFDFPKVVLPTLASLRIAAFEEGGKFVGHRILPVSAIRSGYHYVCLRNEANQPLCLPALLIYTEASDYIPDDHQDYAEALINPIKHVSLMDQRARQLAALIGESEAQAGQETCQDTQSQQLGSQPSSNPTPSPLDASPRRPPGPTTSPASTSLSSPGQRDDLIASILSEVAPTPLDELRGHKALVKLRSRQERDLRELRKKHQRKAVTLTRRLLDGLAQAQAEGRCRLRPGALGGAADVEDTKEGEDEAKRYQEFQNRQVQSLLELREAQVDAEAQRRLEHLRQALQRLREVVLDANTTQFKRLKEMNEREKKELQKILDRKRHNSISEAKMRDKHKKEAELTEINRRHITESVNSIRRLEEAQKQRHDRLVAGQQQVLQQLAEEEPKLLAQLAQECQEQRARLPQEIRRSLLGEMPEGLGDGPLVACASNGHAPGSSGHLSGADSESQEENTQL
PLCg1 ctr: inhibits human PLC-gamma1 in PLC-beta3 counter-screen | shares compounds with PLC-gamma1 inh | purified PLC-gamma1, fluorogenic substrate, fluorescence | inhibition, % at 12.3 µM | hit rate 3.1% among 3,300 | AID 743258
PLCb3 confirm: human PLC-beta3 inhibition, confirmation; hit rate 1% among 3,300; shares compounds with PLC-gamma1 inh; purified PLC-beta3, fluorogenic substrate fluorescence; inhibition, % at 12.3 µM; AID 743261; in the data active = inhibition above about 11%
Numbers stand for hits. This is a sample that favours compounds with a hit; in the whole collection about 1.9% have one here. Rule as the data show it, unless noted: active = inhibition above about 9.5%; inactive = the rest.

What do the screens show for `O=C(Cn1nc(C(F)(F)F)c2c1CCCC2)N1CCOCC1`?
TbMetRS inhib: inactive; DAGLB inhibitor: inactive; PLC-gamma1 inh: 9.6; sPLA2-III inh: inactive; PLC-beta3 inh: inactive; PLCg1 ctr: inactive; PLCb3 confirm: inactive

What do the screens show for `Cn1c(=O)[nH]c(=O)c2c1nc(SCCN1CCOCC1)n2CCCc1ccccc1`?
TbMetRS inhib: inactive; DAGLB inhibitor: inactive; PLC-gamma1 inh: inactive; sPLA2-III inh: inactive; PLC-beta3 inh: 11.7; PLCg1 ctr: inactive; PLCb3 confirm: inactive

What do the screens show for `Cc1cc2oc(C(=O)Nc3nonc3C)c(C)c2cc1Cl`?
TbMetRS inhib: inactive; DAGLB inhibitor: inactive; PLC-gamma1 inh: 12.7; sPLA2-III inh: inactive; PLC-beta3 inh: inactive; PLCg1 ctr: inactive; PLCb3 confirm: inactive

Results for Cc1ccc2c(c1)C1CS(=O)(=O)N(Cc3ccccc3)C(=O)N1C2 (stereo not given) ?
PLC-gamma1 inh: inactive; sPLA2-III inh: inactive; PLC-beta3 inh: inactive

Results for COc1ccc(/C=C2\CC3(OC(=O)c4cccc(F)c4)CCCN2C3)cc1 (stereo not given) ?
PLC-gamma1 inh: inactive; sPLA2-III inh: inactive; PLC-beta3 inh: inactive

What do the screens show for `CC1Cc2nc(SCC(=O)Nc3ccc(F)cc3F)n(C)c(=O)c2S1` (stereo not given)?
TbMetRS inhib: inactive; DAGLB inhibitor: inactive; PLC-gamma1 inh: 13; sPLA2-III inh: inactive; PLC-beta3 inh: inactive; PLCg1 ctr: inactive; PLCb3 confirm: inactive

What do the screens show for `CN1C2CCC1CC(NC(=O)c1ccc(Cl)cc1)C2` (stereo not given)?
TbMetRS inhib: inactive; DAGLB inhibitor: inactive; PLC-gamma1 inh: inactive; sPLA2-III inh: inactive; PLC-beta3 inh: inactive

What do the screens show for `CCN=C1NC(c2ccc(F)cc2)C(C(=O)OC)=C(C)N1Cc1cccc(C(F)(F)F)c1` (stereo not given)?
PLC-gamma1 inh: inactive; sPLA2-III inh: inactive; PLC-beta3 inh: inactive

How did CC[C@@H](C)[C@H](CN[C@H](CNC)C(C)C)NC[C@@H](C)c1ccc(CC(C)C)cc1 do in these assays?
TbMetRS inhib: inactive; DAGLB inhibitor: inactive; PLC-gamma1 inh: inactive; sPLA2-III inh: inactive; PLC-beta3 inh: inactive

Results for CCC(CC)NC(=O)c1ccc(NS(=O)(=O)c2ccc3[nH]c(=O)[nH]c3c2)cc1 ?
TbMetRS inhib: inactive; DAGLB inhibitor: inactive; PLC-gamma1 inh: inactive; sPLA2-III inh: inactive; PLC-beta3 inh: inactive

How did Cc1ccccc1CN1CCCCC(NC(=O)c2ccc(-c3ccccc3)cc2)C1=O (stereo not given) do in these assays?
PLC-gamma1 inh: 12; sPLA2-III inh: inactive; PLC-beta3 inh: inactive; PLCg1 ctr: inactive; PLCb3 confirm: inactive

Results for CCCCCn1c(C(Cc2ccccc2)NC(=O)COC)nc2ccccc21 (stereo not given) ?
TbMetRS inhib: inactive; DAGLB inhibitor: inactive; PLC-gamma1 inh: inactive; sPLA2-III inh: inactive; PLC-beta3 inh: inactive

Results for Cc1ccc(-n2nnnc2CNC(=O)C2CC(=O)N(c3ccccc3)C2)cc1C (stereo not given) ?
TbMetRS inhib: inactive; DAGLB inhibitor: inactive; PLC-gamma1 inh: 13; sPLA2-III inh: inactive; PLC-beta3 inh: inactive; PLCg1 ctr: inactive; PLCb3 confirm: inactive

What do the screens show for `CN(c1ccc(OCC(=O)NCCc2ccccc2)cc1)S(=O)(=O)c1ccc(Cl)cc1`?
TbMetRS inhib: inactive; DAGLB inhibitor: inactive; PLC-gamma1 inh: inactive; sPLA2-III inh: inactive; PLC-beta3 inh: inactive

What do the screens show for `Cc1ccc(NC(=S)NC(CO)C(O)c2ccc([N+](=O)[O-])cc2)cc1` (stereo not given)?
TbMetRS inhib: inactive; DAGLB inhibitor: inactive; PLC-gamma1 inh: inactive; sPLA2-III inh: inactive; PLC-beta3 inh: inactive

What do the screens show for `CCOC(=O)c1cnc2ccc(Br)cc2c1NCC(C)O` (stereo not given)?
TbMetRS inhib: inactive; DAGLB inhibitor: inactive; PLC-gamma1 inh: 12.4; sPLA2-III inh: inactive; PLC-beta3 inh: inactive; PLCg1 ctr: inactive; PLCb3 confirm: inactive

How did O=C(C[n+]1cccc(CNC(=O)c2ccc(OC(F)F)cc2)c1)Nc1ccc(F)cc1 do in these assays?
TbMetRS inhib: inactive; DAGLB inhibitor: inactive; PLC-gamma1 inh: inactive; sPLA2-III inh: inactive; PLC-beta3 inh: inactive

Results for COc1ccc(CCNC(=O)CCn2cccc2)cc1OC ?
TbMetRS inhib: inactive; DAGLB inhibitor: inactive; PLC-gamma1 inh: inactive; sPLA2-III inh: inactive; PLC-beta3 inh: inactive

What do the screens show for `C[C@@H]1OC(C2CCCCC2)N(C)[C@H]2C[C@H]3c4cc(N5CCOCC5)ccc4CCN3C[C@@H]12` (stereo not given in full)?
PLC-gamma1 inh: inactive; sPLA2-III inh: inactive; PLC-beta3 inh: inactive

How did O=C(Nc1ccc(F)cc1F)c1c(C(F)(F)F)ccnc1Oc1ccccc1 do in these assays?
TbMetRS inhib: inactive; PLC-gamma1 inh: 11; sPLA2-III inh: inactive; PLC-beta3 inh: inactive; PLCg1 ctr: inactive; PLCb3 confirm: inactive

How did O=C1c2cccnc2C(=O)N1c1ccccc1-c1ccccc1 do in these assays?
TbMetRS inhib: inactive; DAGLB inhibitor: inactive; PLC-gamma1 inh: 12; sPLA2-III inh: inactive; PLC-beta3 inh: inactive; PLCg1 ctr: inactive; PLCb3 confirm: inactive

How did O=C(CSc1nnc(COc2ccccc2)n1-c1ccc(Cl)cc1)Nc1ccc2c(c1)OCCO2 do in these assays?
PLC-gamma1 inh: inactive; sPLA2-III inh: inactive; PLC-beta3 inh: inactive

How did CCN1C(=NCCc2ccc(Br)cc2)N[C@@H](c2ccccc2)[C@H](C(=O)OC)[C@H]1C do in these assays?
TbMetRS inhib: inactive; DAGLB inhibitor: inactive; PLC-gamma1 inh: inactive; sPLA2-III inh: inactive; PLC-beta3 inh: inactive

How did O=C(CSc1nnc(-c2ccc(Br)cc2)n1C1CCCCC1)N1CCCC1 do in these assays?
TbMetRS inhib: inactive; DAGLB inhibitor: inactive; PLC-gamma1 inh: 16; sPLA2-III inh: inactive; PLC-beta3 inh: inactive; PLCg1 ctr: inactive; PLCb3 confirm: inactive

Results for C[C@H]1CCC/C=C/C(=O)c2c(cc(O)c(Cl)c2O)CC(=O)O1 ?
PLC-gamma1 inh: inactive; sPLA2-III inh: inactive; PLC-beta3 inh: inactive

How did CC(NC(=O)c1ccc(F)cc1)c1ccc2c(c1)CCCC2 (stereo not given) do in these assays?
TbMetRS inhib: inactive; DAGLB inhibitor: inactive; PLC-gamma1 inh: 13.1; sPLA2-III inh: inactive; PLC-beta3 inh: 13.6; PLCg1 ctr: inactive; PLCb3 confirm: inactive

What do the screens show for `COC(=O)c1cccc(CC2(C)C(=O)Nc3cc(-c4ccccc4Cl)ccc32)c1` (stereo not given)?
TbMetRS inhib: inactive; PLC-gamma1 inh: 14.3; sPLA2-III inh: inactive; PLC-beta3 inh: inactive; PLCg1 ctr: inactive; PLCb3 confirm: inactive

Results for CCOC(=O)c1c(C)[nH]c(C(=O)COC(=O)c2oc3ccccc3c2C)c1C ?
TbMetRS inhib: inactive; DAGLB inhibitor: inactive; PLC-gamma1 inh: 10.4; sPLA2-III inh: inactive; PLC-beta3 inh: inactive; PLCg1 ctr: inactive; PLCb3 confirm: inactive

Results for COc1ccc(C2CC(=O)C(c3ccc(Cl)c(Cl)c3)=CN2Cc2ccccc2)cc1 (stereo not given) ?
PLC-gamma1 inh: inactive; sPLA2-III inh: inactive; PLC-beta3 inh: inactive

Results for COC(=O)[C@]12C[C@H](CC(=O)N3CCCCC3)C(=O)N(Cc3ccco3)C1=C[C@H](C1CCCC1)O[C@@H]2C ?
PLC-gamma1 inh: inactive; sPLA2-III inh: inactive; PLC-beta3 inh: inactive
